Measurements reported in ChEMBL document CHEMBL1136807, “CC-1065 analogues bearing different DNA-binding subunits: synthesis, antitumor activity, and preliminary toxicity study” (J Med Chem, 2003).

What was measured:
L1210 = assay: Compound was tested in vitro against L1210 leukemia cells; format: functional, cell-based; details: Mus musculus
Outline: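 L1210 murine leukemia cells exposed to drug for 48 h; IC50 reported in nM.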

Mus musculus [1] = assay: Weight change in mice bearing L1210 leukemia after administration of 498 […] compound; format: functional
Mus musculus [2] = assay: Number of mice bearing L1210 leukemia that survived after 30 days, after administration of 298 […] compound; format: functional
Outline: (§1)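 In vivo antitumor test in mice bearing L1210 leukemia, read out as increase in life span (ILS). Body weight was monitored. The optimal dose was defined as the dose giving the best antitumor efficacy with body weight loss ≤15%.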

Mus musculus [3] = assay: Increase in life span of mice bearing L1210 leukemia after administration of 498 […] compound; format: functional; outline: as §1
Mus musculus [4] = assay: Number of mice bearing L1210 leukemia that survived after 30 days, after administration of 620 […] compound; format: functional; outline: as §1
Mus musculus [5] = assay: Weight change in mice bearing L1210 leukemia after administration of 620 […] compound; format: functional
Mus musculus [6] = assay: Increase in life span of mice bearing L1210 leukemia after administration of 620 […] compound; format: functional; outline: as §1
Mus musculus [7] = assay: Number of mice surviving on day 180 treated with 100 […] compound; 8/8; format: functional, organism-based
Mus musculus [8] = assay: Weight change in mice bearing L1210 leukemia after administration of 298 […] compound; format: functional
Mus musculus [9] = assay: Increase in life span of mice bearing L1210 leukemia after administration of 298 […] compound; format: functional; outline: as §1
Mus musculus [10] = assay: Number of mice bearing L1210 leukemia that survived after 30 days, after administration of 498 µg/kg compound
Mus musculus [11] = assay: Days until first mouse died treated with 100 […] compound; no death; format: functional, organism-based
Mus musculus [12] = assay: Increase in life span of mice bearing L1210 leukemia after administration of 67 […] compound; format: functional; outline: as §1
Mus musculus [13] = assay: Increase in life span of mice bearing L1210 leukemia after administration of 45 […] compound; format: functional; outline: as §1
Mus musculus [14] = assay: Increase in life span of mice bearing L1210 leukemia after administration of 100 […] compound; format: functional; outline: as §1
Mus musculus [15] = assay: Number of mice bearing L1210 leukemia that survived after 30 days, after administration of 100 […] compound; format: functional; outline: as §1
Mus musculus [16] = assay: Weight change in mice bearing L1210 leukemia after administration of 100 […] compound; format: functional
Mus musculus [17] = assay: Weight change in mice bearing L1210 leukemia after administration of 45 […] compound; format: functional
Mus musculus [18] = assay: Number of mice bearing L1210 leukemia that survived after 30 days, after administration of 67 […] compound; format: functional; outline: as §1
Mus musculus [19] = assay: Weight change in mice bearing L1210 leukemia after administration of 67 […] compound; format: functional
Mus musculus [20] = assay: Number of mice bearing L1210 leukemia that survived after 30 days, after administration of 45 µg/kg compound
Mus musculus [21] = assay: Weight change in mice bearing L1210 leukemia after administration of 30 […] compound; format: functional
Mus musculus [22] = assay: Number of mice surviving on day 180 treated with 100 […] compound; 7/7; format: functional, organism-based
Mus musculus [23] = assay: Number of mice bearing L1210 leukemia that survived after 30 days, after administration of 30 ug/kg compound
Mus musculus [24] = assay: Increase in life span of mice bearing L1210 leukemia after administration of 30 […] compound; format: functional; outline: as §1

SMILES | IC50 (L1210) [nM] | No. of mice (Mus musculus [7]) | Days (Mus musculus [11]) | ILS at 67 mg/kg (Mus musculus [12]) [%] | ILS at 45 mg/kg (Mus musculus [13]) [%] | Weight change (Mus musculus [17]) [%] | Survivors (Mus musculus [18]) | Weight change (Mus musculus [19]) [%] | Survivors (Mus musculus [20]) | other results
CC(=O)Nc1ccc2oc(C(=O)Nc3ccc4[nH]c(C(=O)N5CC(CCl)c6c5cc(O)c5ccccc65)cc4c3)cc2c1 (racemic) | 1.2 | – | – | – | – | – | – | – | – | –
COc1cccc2c1C(=O)c1c(O)c3c(c(O)c1C2=O)C[C@@](O)(C(=O)CO)C[C@@H]3O[C@H]1C[C@H](N)[C@H](O)[C@H](C)O1 [DOXORUBICIN] | 179 | – | – | – | – | – | – | – | – | –
O=C(Nc1ccc2[nH]c(/C=C/C(=O)N3CC(CCl)c4c3cc(O)c3ccccc43)cc2c1)c1cc2ccccc2[nH]1 (racemic) | 1 | Mice surviving 8/8 | No death | – | – | – | – | – | – | Weight change (Mus musculus [1]): 0%; Survivors (Mus musculus [2]): 0; ILS at 498 mg/kg (Mus musculus [3]): 231%; Survivors (Mus musculus [4]): 0; Weight change (Mus musculus [5]): -13%; ILS at 620 mg/kg (Mus musculus [6]): 147%; Weight change (Mus musculus [8]): 0%; ILS at 298 mg/kg (Mus musculus [9]): 157%; Survivors (Mus musculus [10]): 1
O=C(Nc1ccc2[nH]c(C(=O)N3CC(CCl)c4c3cc(O)c3ccccc43)cc2c1)c1cc2cc([N+](=O)[O-])ccc2o1 (racemic) | 0.44 | Mice surviving 8/8 | No death | 147 | 120 | 2 | 0 | -2 | 0 | ILS at 100 mg/kg (Mus musculus [14]): 173%; Survivors (Mus musculus [15]): 0; Weight change (Mus musculus [16]): -5%
O=C(Nc1ccc2[nH]c(C(=O)N3CC(CCl)c4c3cc(O)c3ccccc43)cc2c1)c1cc2cc(F)ccc2o1 (racemic) | 0.85 | – | No death | 147 | 107 | 5 | 0 | 0 | 0 | Weight change (Mus musculus [21]): 5%; No. of mice (Mus musculus [22]): Mice surviving 7/7; Survivors (Mus musculus [23]): 0; ILS at 30 mg/kg (Mus musculus [24]): 67%
